13 compounds from ChEMBL document CHEMBL2406989, “Design, synthesis and preliminary evaluation of a series of histone deacetylase inhibitors carrying a benzodiazepine ring” (Eur J Med Chem, 2013) can be followed below.

pIC50: −log10 of the molar value. Active and inactive are the calls of the source. The calls are words filed in the database; no cut-off is given here.

The target in assay [1] is T1, Histone deacetylase (Homo sapiens) (UniProt Q13547+O15379+Q9UBN7+Q92769+Q9UQL6+Q8WUI4+Q9BY41+Q96DB2+P56524+Q9UKV0+Q969S8). The following applies: HeLa, at 1 µM.
The target of assay [2] is T2, Protein deacetylase HDAC6 (Homo sapiens, UniProt Q9UBN7).
T2 sequence (Q9UBN7 whole entry): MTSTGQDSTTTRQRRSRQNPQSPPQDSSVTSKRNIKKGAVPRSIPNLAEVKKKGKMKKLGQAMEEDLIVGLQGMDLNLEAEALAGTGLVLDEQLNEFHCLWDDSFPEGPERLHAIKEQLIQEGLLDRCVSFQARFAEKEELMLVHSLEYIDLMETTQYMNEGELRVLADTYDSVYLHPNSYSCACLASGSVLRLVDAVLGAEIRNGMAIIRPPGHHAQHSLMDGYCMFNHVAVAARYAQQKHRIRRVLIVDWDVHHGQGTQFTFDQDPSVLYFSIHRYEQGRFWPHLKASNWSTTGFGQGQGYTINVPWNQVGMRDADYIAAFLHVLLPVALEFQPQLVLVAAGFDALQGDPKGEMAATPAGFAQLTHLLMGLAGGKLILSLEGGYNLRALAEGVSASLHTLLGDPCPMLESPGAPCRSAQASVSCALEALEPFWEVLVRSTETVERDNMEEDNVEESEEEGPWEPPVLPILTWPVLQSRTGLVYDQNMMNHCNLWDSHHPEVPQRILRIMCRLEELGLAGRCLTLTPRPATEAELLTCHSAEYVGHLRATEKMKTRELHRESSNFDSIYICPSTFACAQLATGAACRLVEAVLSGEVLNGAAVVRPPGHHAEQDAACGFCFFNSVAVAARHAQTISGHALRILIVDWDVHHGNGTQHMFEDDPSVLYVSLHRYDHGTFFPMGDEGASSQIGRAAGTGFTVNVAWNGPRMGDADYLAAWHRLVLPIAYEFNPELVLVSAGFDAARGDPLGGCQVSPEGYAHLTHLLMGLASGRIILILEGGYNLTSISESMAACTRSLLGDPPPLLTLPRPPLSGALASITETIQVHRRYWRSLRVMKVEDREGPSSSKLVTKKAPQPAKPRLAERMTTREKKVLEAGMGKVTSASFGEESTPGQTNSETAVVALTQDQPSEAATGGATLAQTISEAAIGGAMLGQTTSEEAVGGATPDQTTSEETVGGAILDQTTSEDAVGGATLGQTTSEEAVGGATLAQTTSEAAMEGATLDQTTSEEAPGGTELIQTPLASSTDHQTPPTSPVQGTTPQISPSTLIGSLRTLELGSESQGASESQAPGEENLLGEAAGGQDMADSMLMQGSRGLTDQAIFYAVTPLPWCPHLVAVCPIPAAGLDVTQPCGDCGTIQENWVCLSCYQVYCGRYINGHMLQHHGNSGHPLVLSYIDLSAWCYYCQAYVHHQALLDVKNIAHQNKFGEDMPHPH
Nature of the assay: Inhibition of full length His-tagged human recombinant HDAC6 expressed in baculovirus system using fluor de Lys as substrate by fluorometric analysis.

The test system of another assay is HCT-116. Nature of the assay: Antiproliferative activity against human HCT116 cells after 72 hrs by CellTiter-Glo assay. Type of assay: functional, cell-based. The following applies: HCT-116, 72 h.
The next assay deals with K562. Nature of the assay: Antiproliferative activity against human K562 cells after 72 hrs by CellTiter-Glo assay. Conditions: K562, 72 h. The assay is classed as functional, cell-based.
Assay [3] concerns NB-4. In words: Induction of apoptosis in human NB4 cells after 48 hrs by Annexin V test. Type of assay: functional, cell-based. Conditions: NB-4, 48 h.
The target of the next assay is Histone deacetylase 1 (Homo sapiens, UniProt Q13547). In words: Inhibition of full length His-tagged human recombinant HDAC1 expressed in baculovirus system using fluor de Lys as substrate by fluorometric analysis.
The target in the next assay is Histone deacetylase. In words: Inhibition of HDAC in human HeLa cell extract using fluor de Lys as substrate after 15 mins by fluorometric analysis. The assay is classed as protein assay.
The next assay has as its system A549. In words: Antiproliferative activity against human A549 cells after 72 hrs by CellTiter-Glo assay. Type of assay: functional, cell-based. The following applies: A549, 72 h.
The test system of assay [4] is NB-4. Nature of the assay: Induction of apoptosis in human NB4 cells assessed increase in cell shrinking using Giemsa staining by microscopic analysis. The assay is classed as functional, cell-based.
The test system of assay [5] is NB-4. In words: Induction of apoptosis in human NB4 cells assessed apoptotic cells at 0.5 uM using Annexin-V-Fluos and propidium iodide staining by cytofluorimetric analysis (reference value: 7.2 %). Type of assay: functional.
Assay [6] has as its target T1, Histone deacetylase (Homo sapiens). Nature of the assay: Inhibition of HDAC in human NB4 cells assessed as histone H4 acetylation at 0.5 uM by densitometric analysis. Type of assay: cell-based. Conditions: NB-4. Put shortly:
(§1)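 NB4 cells (1×10^5/ml) exposed 6 h to 0, 0.5, 1 or 2 μM drug (DMSO vehicle ≤0.3%). Lysed in 1% Triton X-100/1 mM PMSF/40 mM Tris-HCl pH 8.0/150 mM NaCl and sonicated. Run on 12.5% SDS-PAGE, blotted, probed with rabbit anti-acetyl-H3 or -H4 plus peroxidase secondary, ECL. Densitometry against α-tubulin, treated vs untreated, from one typical experiment.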

For assay [7], the system named is NB-4. In words: Induction of apoptosis in human NB4 cells assessed increase in apoptotic bodies at 1 to 2 uM using Giemsa staining by microscopic analysis. Type of assay: functional, cell-based.
The target in assay [8] is T1, Histone deacetylase (Homo sapiens). Nature of the assay: Inhibition of HDAC in human NB4 cells assessed as histone H4 acetylation after 6 hrs by Western blot/immunostaining analysis. Conditions: NB-4. The assay is classed as cell-based. Put shortly: as §1
Assay [9] deals with NB-4. In words: Induction of apoptosis in human NB4 cells assessed apoptotic cells at 2 uM using Annexin-V-Fluos and propidium iodide staining by cytofluorimetric analysis (reference value: 7.2 %). The assay is classed as functional.
The subject of assay [10] is NB-4. Nature of the assay: Induction of apoptosis in human NB4 cells assessed fragmentation using Giemsa staining by microscopic analysis. Type of assay: functional, cell-based.
The target in assay [11] is T1, Histone deacetylase (Homo sapiens). Nature of the assay: Inhibition of HDAC in human NB4 cells assessed as histone H3 acetylation at 0.5 uM by densitometric analysis. Type of assay: cell-based. The following applies: NB-4. Put shortly: as §1
The target is the same in assay [12]. Nature of the assay: Inhibition of HDAC in human NB4 cells assessed as histone H3 acetylation after 6 hrs by Western blot/immunostaining analysis. Type of assay: cell-based. Conditions: NB-4. Put shortly: as §1
Assay [13] concerns NB-4. Nature of the assay: Cytotoxicity against human NB4 cells assessed as cell viability after 48 hrs by trypan blue exclusion test. The assay is classed as functional, cell-based. The following applies: NB-4, 48 h.
The target in assay [14] is T1, Histone deacetylase (Homo sapiens). Nature of the assay: Inhibition of HDAC in human NB4 cells assessed as histone H3 acetylation at 1 uM by densitometric analysis. Type of assay: cell-based. Conditions: NB-4. Put shortly: as §1
Assay [15] has the same target. Nature of the assay: Inhibition of HDAC in human NB4 cells assessed as histone H4 acetylation at 1 uM by densitometric analysis. Type of assay: cell-based. The following applies: NB-4. Put shortly:
as §1

Assay [16] relates to NB-4. In words: Induction of apoptosis in human NB4 cells assessed apoptotic cells at 1 uM using Annexin-V-Fluos and propidium iodide staining by cytofluorimetric analysis (reference value: 7.2 %). The assay is classed as functional.

Sequence of Histone deacetylase 1 (Q13547 whole entry): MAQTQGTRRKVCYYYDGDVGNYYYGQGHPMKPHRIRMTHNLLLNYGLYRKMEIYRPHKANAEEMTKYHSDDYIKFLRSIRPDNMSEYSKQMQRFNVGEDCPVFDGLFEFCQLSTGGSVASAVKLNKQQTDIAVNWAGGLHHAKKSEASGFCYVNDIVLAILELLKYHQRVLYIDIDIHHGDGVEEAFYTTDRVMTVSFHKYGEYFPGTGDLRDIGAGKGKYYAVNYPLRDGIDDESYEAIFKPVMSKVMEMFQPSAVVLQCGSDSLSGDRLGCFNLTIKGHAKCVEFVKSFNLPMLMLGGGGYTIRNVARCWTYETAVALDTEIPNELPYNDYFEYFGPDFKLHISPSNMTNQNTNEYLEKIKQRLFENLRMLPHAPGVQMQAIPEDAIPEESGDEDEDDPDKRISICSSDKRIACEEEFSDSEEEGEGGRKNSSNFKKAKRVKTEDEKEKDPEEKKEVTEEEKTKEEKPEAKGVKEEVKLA

As to `CN1C(=O)C(NC(=O)CCCCCCCC(=O)NO)N=C(c2ccccc2)c2ccccc21` (racemic), the inhibition in assay [1] came to 57%. Besides, the pIC50 in [2] was 5.04; in the assay with HCT-116 it was 5.41; with K562, 5.34; in the assay with NB-4 [3], 5.40; at Histone deacetylase 1, 6.32; in the assay with A549, 5.10. This compound also came in with an IC50 at Histone deacetylase of 600 nM.

`CN1C(=O)CN=C(c2ccccc2)c2cc(C#C/C=C/C(=O)NO)ccc21` had an inhibition in [1] of 82%. Further, the pIC50 in assay [2] was 5.11; with HCT-116, 6.34; in the assay on K562, 6.11; in the assay on NB-4 [3], 5.59; on Histone deacetylase 1, 6.36; in the assay with A549, 5.89. The compound also had an IC50 against Histone deacetylase of 160 nM.

Take `CN1C(=O)C(NC(=O)CCCCCC(=O)NO)N=C(c2ccccc2)c2ccccc21` (racemic): in assay [1], the inhibition was determined as 73%. The pIC50 in [2] was 6.74; in the assay with HCT-116, 5.84; in the assay with K562, 5.74; in the assay with NB-4 [3], 5.59; on Histone deacetylase 1, 6.57; in the assay on A549, 5.35. The IC50 against Histone deacetylase was found to be 320 nM.

In assay [1], `CN1C(=O)[C@H](NC(=O)CCCCCCC(=O)NO)N=C(c2ccccc2)c2ccccc21` came in with an inhibition of 73%. Also, the pIC50 in assay [2] was 5.19; in the assay on HCT-116, 5.97; in the assay with K562, 5.76; with NB-4 [3], less than 5.30; on Histone deacetylase 1 it was 6.15; in the assay with A549, 5.57. Further, at Histone deacetylase, the IC50 was determined as 310 nM.

As to `CN1C(=O)CN=C(c2ccccc2)c2cc(C#CCCCC(=O)NO)ccc21`, the inhibition in assay [1] came out at 39%. The negative logarithm of the IC50 (pIC50) in the assay on HCT-116 was 5.58; with K562, 5.30; with NB-4 [3] it was 5.71; with A549, 5.23.

Compound `C[C@@H]1N=C(c2ccccc2)c2cc(C#CCCCC(=O)NO)ccc2NC1=O` registered an inhibition in [1] of 65%. Moreover, the negative logarithm of the IC50 (pIC50) in assay [2] is 6.34; in the assay with HCT-116, 6.01; with K562 it was 5.85; with NB-4 [3] it was 5.52; at Histone deacetylase 1, 6.31; in the assay with A549, 5.55. This compound also gave an IC50 on Histone deacetylase of 340 nM.

In the assay on NB-4 [3], `CN1C(=O)C(NC(=O)CCCCCCC(=O)NO)N=C(c2ccccc2)c2ccccc21` (racemic) had a pIC50 of 5.92.

With `CN1C(=O)[C@@H](NC(=O)CCCCCCC(=O)NO)N=C(c2ccccc2)c2ccccc21`, the Activity entry with NB-4 [4] is “Dose-dependent effect”; in the assay with NB-4 [5] it was 8.6%; in the assay on NB-4 [9], 83.4%; with NB-4 [10], “Dose-dependent effect”; with NB-4 [16] it was 66.2%. Also, the inhibition is 88% in assay [1]; 8% in [6]; “Dose-dependent effect” in assay [8]; 50% in [11]; “Dose-dependent effect” in assay [12]; 84% in assay [14]. In addition, the inhibition in [15] was determined as 51%. The pIC50 in assay [2] is 6.40; with HCT-116, 6.33; in the assay on K562, 6.14; with NB-4 [3], 6.07; on Histone deacetylase 1 it was 6.26; in the assay on NB-4 [13] it was 6.34. In the assay on A549, this compound gave a pIC50 of 5.84. Also, the outcome with NB-4 [7] was Active. For the same compound, the IC50 against Histone deacetylase stood at 120 nM.

As for `O=C(CCCCCCC(=O)N1CCN=C(c2ccccc2)c2ccccc21)NO`, the inhibition in assay [1] stood at 82%. The pIC50 in assay [2] was 5.95; in the assay on HCT-116, 5.84; with K562 it was 5.78; with NB-4 [3] it was 5.40; on Histone deacetylase 1, 6.60; in the assay on A549, 5.60. Also, at Histone deacetylase, the half-inhibitory concentration (IC50) amounted to 180 nM.

For `CN1C(=O)CN=C(c2ccccc2)c2cc(C#CCCC(=O)NO)ccc21`, the inhibition in assay [1] turned out to be 22%. Further, the pIC50 was less than 4.00 in [2]; 5.18 in the assay on HCT-116; 5.09 with K562; less than 5.30 in the assay on NB-4 [3]; 5.56 on Histone deacetylase 1; 4.99 in the assay on A549.

In turn, `CN1C(=O)C(NC(=O)CCCCC(=O)NO)N=C(c2ccccc2)c2ccccc21` (racemic) showed an inhibition in assay [1] of 70%. In addition, the negative-log IC50 (pIC50) in [2] is less than 4.00; in the assay with HCT-116, 5.70; with K562 it was 5.48; in the assay on NB-4 [3], 5.72; on Histone deacetylase 1, 6.38; in the assay on A549, 5.26. For the same compound, the IC50 at Histone deacetylase was 380 nM.

Consider `CN1C(=O)C(N)N=C(c2ccccc2)c2cc(C#CCCCC(=O)NO)ccc21` (racemic), for which the pIC50 in assay [2] was less than 4.00; on Histone deacetylase 1, 5.96.

Take `CN1C(=O)CN=C(c2ccccc2)c2cc(C#CCCCCC(=O)NO)ccc21`: the inhibition in assay [1] came to 36%. In addition, the pIC50 in [2] was 5.23; with HCT-116, 5.73; with K562 it was 5.57; in the assay with NB-4 [3], 5.39; at Histone deacetylase 1, 5.72; with A549 it was 5.57.
